The subject of data set [1] is Mus musculus. Put plainly: Anticonvulsant activity in CD1 albino mouse assessed as protection against pentylenetetrazole-induced convulsions at 10 mg/kg, po administered 30 mins prior to pentylenetetrazole challenge measured over 30 mins (reference value: 7.1%). It counts as functional.
For data set [2], the system named is Mus musculus. Put plainly: Neurotoxicity in CD1 albino mouse assessed as decrease in number of falls from rotating rod at 30 mg/kg, po by rota-rod test relative to control. It is filed as toxicity, organism-based. On the set-up: dose 30 mg/kg, route oral. As to conditions: in vivo, TDE = time-dependent effect. The gist of the method:
(§1)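 Motor coordination was tested on a rota-rod turning at 24 rpm in male CD-1 mice dosed po in 1% CMC. Falls within 30 s were counted at a pretest and at 15, 30, 45 and 60 min after dosing. Each value is the mean of five mice, compared with CMC-treated controls.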
In general terms: The rotarod test checks motor coordination on a turning rod.

Data set [3] relates to Mus musculus. Description: Anxiolytic activity in CD1 albino mouse assessed as increase in time spent in illuminated side at 30 mg/kg, po administered 30 mins prior to testing measured for 5 mins by light-dark box test. More on the design: dose 30 mg/kg. It counts as functional, organism-based. The essentials: (§2)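 Light/dark box: two equal acrylic compartments, one lit by a 60 W lamp, joined by a floor-level opening. Male CD-1 mice were dosed po in 1% CMC 30 min before the test, then placed in the centre of the lit side facing away from the dark side. Over 5 min, transfers and time in the light side were recorded, n = 8 mice per group.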

Data set [4] relates to Rattus norvegicus. Put plainly: Procognitive effect in Harlan Wistar rat assessed as decrease in exploring time of unfamiliar rat during social investigatory behaviour at 10 to 100 mg/kg, po administered 30 mins prior to testing measured for 5 mins by social learning test relative to control. It is filed as functional, organism-based.
Data set [5] concerns Rattus norvegicus. Put plainly: Procognitive effect in Harlan Wistar rat assessed as exploring time of familiar rat during social investigatory behaviour at 100 mg/kg, po administered 30 mins prior to testing measured for 5 mins by social learning test (reference value: 27.6 secs). It is filed as functional.
For data set [6], the system named is Rattus norvegicus. Description: Procognitive effect in Harlan Wistar rat assessed as exploring time of familiar rat during social investigatory behaviour at 30 mg/kg, po administered 30 mins prior to testing measured for 5 mins by social learning test (reference value: 27.6 secs). It is filed as functional.
Data set [7] concerns Rattus norvegicus. Put plainly: Procognitive effect in Harlan Wistar rat assessed as exploring time of familiar rat during social investigatory behaviour at 10 mg/kg, po administered 30 mins prior to testing measured for 5 mins by social learning test (reference value: 27.6 secs). It counts as functional.
In data set [8] the test system is Mus musculus. Description: Antiamnesic activity in CD1 albino mouse assessed as reversal of scopolamine-induced amnesia at 1 mg/kg, po administered 30 mins prior to scopolamine challenge measured after 24 hrs by passive avoidance test. It counts as functional, organism-based. More on the design: dose 1 mg/kg. The gist of the method:
(§3)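 Step-through passive avoidance in male CD-1 mice (22–24 g). Test drugs were given po, suspended in 1% carboxymethylcellulose at 10 ml/kg, 30 min before the training session. For the antiamnesic arm, scopolamine 1.5 mg/kg was injected immediately after punishment. Retention latency was compared with CMC-treated controls, n = 10–12 mice per group.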

In data set [9] the test system is Mus musculus. Description: Cognitive enhancing effect in CD1 albino mouse assessed as increase in retention latency at 1 to 100 mg/kg, po administered 30 mins prior to testing measured after 24 hrs by passive avoidance test relative to control. It counts as functional, organism-based. The gist of the method: as §3
The nature of data set [10]: Displacement of [3H]Ro15-1788 from GABA-A receptor benzodiazepine binding site in bovine cerebral cortex membranes after 1 hr. It is filed as cell membranes, Bos taurus, Membrane.
The species named for another data set is Bos taurus. Description: Displacement of [3H]Ro15-1788 from GABA-A receptor benzodiazepine binding site in bovine cerebral cortex membranes at 10 uM after 1 hr. It is filed as cell membranes. As to conditions: Membrane. For orientation: In a radioligand displacement assay an active substance lowers the binding of a labelled ligand.
Data set [11] deals with Mus musculus. Put plainly: Neurotoxicity in CD1 albino mouse assessed as decrease in number of falls from rotating rod at 10 mg/kg, po by rota-rod test relative to control. It is filed as toxicity, organism-based. More on the design: dose 10 mg/kg, route oral. As to conditions: in vivo, TDE = time-dependent effect. The essentials: as §1
In data set [12] the test system is Mus musculus. Put plainly: Anxiolytic activity in CD1 albino mouse assessed as increase in time spent in illuminated side at 10 mg/kg, po administered 30 mins prior to testing measured for 5 mins by light-dark box test in presence of flumazenil. On the set-up: dose 10 mg/kg. It counts as functional, organism-based. The gist of the method: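 This is the mouse light/dark box (male CD-1, 22–24 g) with flumazenil added at 100 mg/kg po. Drugs were suspended in 1% CMC and given po at 10 ml/kg, 30 min before testing. Mice started in the centre of the lit side and explored for 5 min. Transfers and time in the light side were scored. Values are means of eight mice, compared with flumazenil-treated mice.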

Data set [13] concerns Mus musculus. Description: Anxiolytic activity in CD1 albino mouse assessed as increase in time spent in illuminated side at 10 mg/kg, po administered 30 mins prior to testing measured for 5 mins by light-dark box test. It counts as functional, organism-based. On the set-up: dose 10 mg/kg. The essentials:
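Male CD-1 mice (22–24 g) were dosed po at 10 ml/kg with drug suspended in 1% carboxymethylcellulose, 30 min before the test. Each mouse was placed in the centre of the lit compartment of a two-compartment light/dark box, facing away from the dark side, and explored for 5 min. Transfers and time in the light side were recorded. Values are means of eight mice, analysed by ANOVA with Scheffé post-hoc.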

In data set [14] the test system is Mus musculus. Put plainly: Anxiolytic activity in CD1 albino mouse assessed as increase in time spent in illuminated side at 10 to 30 mg/kg, po administered 30 mins prior to testing measured for 5 mins by light-dark box test. It is filed as functional, organism-based. The essentials: as §2
Data set [15] has as its system Rattus norvegicus. Put plainly: Procognitive effect in Harlan Wistar rat assessed as decrease in exploring time of unfamiliar rat during social investigatory behaviour at 10 mg/kg, po administered 30 mins prior to testing measured for 5 mins by social learning test relative to control. It counts as functional, organism-based. On the set-up: dose 10 mg/kg.
In data set [16] the test system is Mus musculus. Description: Antiamnesic activity in CD1 albino mouse assessed as reversal of scopolamine-induced amnesia at 3 mg/kg, po administered 30 mins prior to scopolamine challenge measured after 24 hrs by passive avoidance test. It counts as functional, organism-based. More on the design: dose 3 mg/kg.
For data set [17], the system named is Mus musculus. Put plainly: Cognitive enhancing effect in CD1 albino mouse assessed as increase in retention latency at 3 to 30 mg/kg, po administered 30 mins prior to testing measured after 24 hrs by passive avoidance test relative to control. It counts as functional, organism-based. The essentials:
as §3

Data set [18] relates to Mus musculus. Put plainly: Cognitive enhancing effect in CD1 albino mouse assessed as increase in retention latency at 1 to 10 mg/kg, po administered 30 mins prior to testing measured after 24 hrs by passive avoidance test relative to control. It counts as functional, organism-based. The gist of the method:
as §3

In data set [19] the test system is Mus musculus. Put plainly: Cognitive enhancing effect in CD1 albino mouse assessed as increase in retention latency at 1 to 30 mg/kg, po administered 30 mins prior to testing measured after 24 hrs by passive avoidance test relative to control. It counts as functional, organism-based. The essentials: as §3
Data set [20] deals with Rattus norvegicus. Description: Procognitive effect in Harlan Wistar rat assessed as decrease in exploring time of unfamiliar rat during social investigatory behaviour at 30 mg/kg, po administered 30 mins prior to testing measured for 5 mins by social learning test relative to control. It counts as functional, organism-based. More on the design: dose 30 mg/kg.

Structures are written as SMILES. Active and inactive are the calls of the source. No cut-off for these calls is given here.

For the molecule `[O-][n+]1nc2c(I)cnn2c2cc(OCc3cccs3)ccc21`, the Activity in the data set on Mus musculus [1] is given as 0%; in the data set with Mus musculus [2], “tde”. Moreover, the result with Mus musculus [3], in the data set with Mus musculus [8] and with Mus musculus [9] was Active. The outcome in the data set with Rattus norvegicus [4] was inactive. Besides, the Time in the data set with Rattus norvegicus [5] is recorded as 41.9 s; in the data set on Rattus norvegicus [6] it was 42.3 s; with Rattus norvegicus [7] it was 32.5 s.

With `CN(C)/C=N/C(=O)c1cnn2c1n[n+]([O-])c1ccc(OCc3cccs3)cc12`, in [10], the Ki (usually the dissociation constant of the complex between target and ligand, obtained from inhibition or displacement) is 620 nM.

Molecule `Cc1cnn2c1n[n+]([O-])c1ccc(OCc3ccnc(Cl)c3)cc12` returned a Ki in [10] of 7.49 nM.

For the molecule `Cn1ncnc1-c1cnn2c1n[n+]([O-])c1ccc(OCc3ccccc3)cc12`, in the data set filed under Bos taurus, the inhibition (commonly the change of the read-out against control, counted positive when it falls) worked out at 46%.

In turn, `Cc1cnn2c1n[n+]([O-])c1ccc(Cl)cc12` yielded an inhibitory constant (Ki) in data set [10] of 315 nM.

As for `CN1C(=O)CN=C(c2ccccc2)c2cc(Cl)ccc21` [DIAZEPAM], the Activity is reported as 100% in the data set with Mus musculus [1] and “tde” with Mus musculus [11]. The outcome in the data set on Mus musculus [12] was inactive. In the data set with Mus musculus [13], the outcome was Active.

Molecule `CN(C)/C=N/C(=O)c1cnn2c1n[n+]([O-])c1ccc(OCc3ccncc3)cc12` yielded an inhibition constant (Ki) in data set [10] of 515 nM. This counts as sub-micromolar.

In the data set listed under Bos taurus, `Cn1cnc(-c2cnn3c2n[n+]([O-])c2ccc(OCc4ccccc4)cc23)n1` yielded an inhibition of 50%.

Turning to `Cc1cnn2c1n[n+]([O-])c1ccc(OCc3ccco3)cc12`, the affinity in [10], expressed as Ki, was 30.9 nM. In other words, the double-digit nanomolar range.

Molecule `[O-][n+]1nc2c(-c3ncn[nH]3)cnn2c2cc(OCc3ccncc3)ccc21` gave a Ki in [10] of 168 nM. This Ki lies about 5.4-fold higher than the previous one.

Molecule `Cc1noc(-c2cnn3c2n[n+]([O-])c2ccc(OCc4ccncc4)cc23)n1` yielded a Ki in data set [10] of 453 nM. Also, the figures for the Activity in the data set with Mus musculus [1] and with Mus musculus [2] were 10% and “tde”, respectively. Besides, the result in the data set on Mus musculus [14], in the data set with Mus musculus [16] and with Mus musculus [17] was Active. Further, the result in the data set on Rattus norvegicus [15] was inactive. In the data set with Rattus norvegicus [7], the Time is 44.6 s.

Take `CN(C)/C=N/C(=O)c1cnn2c1n[n+]([O-])c1ccc(OCc3ccccc3)cc12`: the Ki in data set [10] came out at 86.6 nM.

As to `[O-][n+]1nc2c(I)cnn2c2cc(NCc3ccncc3)ccc21`, the Ki in [10] is 0.33 nM.

Turning to `[O-][n+]1nc2c(I)cnn2c2cc(NCc3ccco3)ccc21`, the Ki in data set [10] is 0.23 nM. This Ki and that of the molecule before are within 1.5-fold of each other.

In data set [10], `NC(=O)c1cnn2c1n[n+]([O-])c1ccc(OCc3ccccc3)cc12` gave a Ki of 324 nM. Against the preceding molecule, the Ki is about 1400-fold higher.

Regarding `[O-][n+]1nc2c(-c3ncn[nH]3)cnn2c2cc(OCc3ccccc3)ccc21`, affinity in [10] was put at a Ki of 325 nM. In addition, the Activity in the data set on Mus musculus [1] was 0%; in the data set on Mus musculus [2], “tde”. The result in the data set with Mus musculus [14], in the data set with Mus musculus [8] and in the data set on Mus musculus [18] was Active. The result in the data set with Rattus norvegicus [15] was inactive. Besides, in the data set on Rattus norvegicus [7], the Time amounted to 40.3 s.

Molecule `Cc1cnn2c1nnc1ccc(Cl)cc12` yielded a Ki in data set [10] of 400 nM.

Regarding `Cc1noc(-c2cnn3c2n[n+]([O-])c2ccc(OCc4ccccc4)cc23)n1`, in data set [10], the Ki turned out to be 70.7 nM. Besides, the Activity with Mus musculus [1] is reported as 10%; in the data set on Mus musculus [2], “tde”. Also, the result in the data set on Mus musculus [14], in the data set on Mus musculus [8] and in the data set on Mus musculus [19] was Active. The result in the data set with Rattus norvegicus [15] was inactive. Moreover, in the data set with Rattus norvegicus [7], the Time is 43.1 s.

For the molecule `[O-][n+]1ccc(COc2ccc3c(c2)n2ncc(I)c2n[n+]3[O-])cc1`, in data set [10], the Ki is 20.4 nM.

Take `NC(=O)c1cnn2c1n[n+]([O-])c1ccc(OCc3cccs3)cc12`: the Ki in data set [10] was found to be 960 nM. Against the preceding molecule, the Ki is about 47-fold higher.

In turn, `[O-][n+]1nc2c(I)cnn2c2cc(NCc3ccccn3)ccc21` yielded an inhibitory constant (Ki) in data set [10] of 0.72 nM.

Consider `Cc1noc(-c2cnn3c2n[n+]([O-])c2ccc(OCc4cccs4)cc23)n1`, for which, in data set [10], the Ki is 1620 nM.

In data set [10], `NC(=O)c1cnn2c1n[n+]([O-])c1ccc(OCc3ccncc3)cc12` returned a Ki of 1200 nM.

For `NC(=O)CN1CCCC1=O` [PIRACETAM], in the data set with Rattus norvegicus [20], the result was inactive. The Time in the data set on Rattus norvegicus [6] amounted to 46.3 s.

These data come from ChEMBL document CHEMBL2346497, “Synthesis of novel cognition enhancers with pyrazolo[5,1-c][1,2,4]benzotriazine core acting at γ-aminobutyric acid type A (GABA(A)) receptor” (Bioorg Med Chem, 2013).
